Legend:
MOLM-13 = assay: Cytotoxicity against human MOLM-13 cells assessed as inhibition of cell viability measured after 24 hrs by WST-1 assay; assay type: functional, cell-based; settings: MOLM-13, 24 h
How it was run: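 MOLM-13 seeded at 30,000 cells/well in RPMI with 10 % FBS, 0.2 mM L-glutamine, penicillin/streptomycin. Compounds dissolved in DMSO; 24 h exposure. Viability read by WST-1. Nuclear morphology checked with Hoechst 33342 after formaldehyde fixation. IC50 from four-parameter regression of WST-1 signal. Cells were mycoplasma-tested.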

[1] = system: Mycobacterium tuberculosis; assay: Antimycobacterial activity against drug-sensitive Mycobacterium tuberculosis H37Rv assessed as bacterial growth inhibition measured after 1 week by MABA assay; assay type: functional, organism-based; settings: 168 h
How it was run: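 Colonies grown on 7H10+OADC agar at 37 °C, then to mid-log in 7H9+OADC; about 4×10^5 CFU/mL inoculated into 7H9 with escalating compound concentrations. Incubated 37 °C for 1 week, then resazurin (0.6 mM in PBS) mixed 8:5 with 20 % Tween 80 was added and incubated overnight at 37 °C. Fluorescent resorufin read-out gave IC50.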

[2] = Cytotoxicity against rat H9c2 cells assessed as inhibition of cell viability measured after 24 hrs by WST-1 assay; assay type: toxicity, cell-based
How it was run: (§1)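 NRK and H9c2 seeded at 5000 cells/well in DMEM with 10 % FBS, 0.2 mM L-glutamine, penicillin/streptomycin. Compounds dissolved in DMSO; 24 h exposure. Viability read by WST-1. Hoechst 33342 nuclear morphology was checked after fixation. IC50 from four-parameter regression of WST-1 signal. Cells were mycoplasma-tested.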

[3] = Cytotoxicity against rat NRK cells assessed as inhibition of cell viability measured after 24 hrs by WST-1 assay; assay type: toxicity, cell-based; how it was run: as §1

Work on COc1cc2c(cc1O)[n+]([O-])c1ccccc1[n+]2[O-] yielded an IC50 (MOLM-13) of over 100 µM and an IC50 [1] of 11.1 µM.

Work on CCOCOc1cc(OC)c2c(c1)[n+]([O-])c1ccccc1[n+]2[O-] yielded an IC50 at 24 h [2] of over 25 µM, an IC50 (MOLM-13) of 5.1 µM and an IC50 [1] of 0.06 µM. For the same compound, the IC50 at 24 h [3] was over 25 µM.

Work on CCOC(=O)COc1cc(OC)c2c(c1)[n+]([O-])c1ccccc1[n+]2[O-] yielded an IC50 (MOLM-13) of 10 µM and an IC50 [1] of 0.25 µM.

For COc1cccc2c1[n+]([O-])c1ccccc1[n+]2[O-], the IC50 at 24 h [2] was 12 µM, the IC50 (MOLM-13) was 1.4 µM and the IC50 [1] was 0.04 µM. It also gave an IC50 at 24 h [3] of 32 µM.

Compound CCOC(=O)COc1cc(OCC(=O)OCC)c2c(c1)[n+]([O-])c1ccccc1[n+]2[O-] has an IC50 at 24 h [2] of over 200 µM, an IC50 (MOLM-13) of 2 µM and an IC50 [1] of 2.88 µM. The IC50 at 24 h [3] was over 200 µM.

For CC(=O)Oc1cc(OC(C)=O)c2c(c1)[n+]([O-])c1ccccc1[n+]2[O-], the IC50 (MOLM-13) was 35 µM and the IC50 [1] was 5 µM.

CCOC(=O)COc1cc(O)c2c(c1)[n+]([O-])c1ccccc1[n+]2[O-] showed an IC50 at 24 h [2] of 89 µM, an IC50 (MOLM-13) of 5.7 µM and an IC50 [1] of 0.17 µM. For the same compound, the IC50 at 24 h [3] was 194 µM.

Compound CC(=O)Oc1cc(O)c2c(c1)[n+]([O-])c1ccccc1[n+]2[O-] has an IC50 (MOLM-13) of 16 µM and an IC50 [1] of 0.85 µM.

Work on [O-][n+]1c2ccccc2[n+]([O-])c2cc(O)c(O)cc21 yielded an IC50 (MOLM-13) of over 50 µM and an IC50 [1] of over 50 µM.

COc1cc(O)c2c(c1)[n+]([O-])c1ccccc1[n+]2[O-] gave an IC50 at 24 h [2] of 81 µM, an IC50 (MOLM-13) of 3.8 µM and an IC50 [1] of 0.05 µM. For the same compound, the IC50 at 24 h [3] was 38 µM.

Work on [O-][n+]1c2ccccc2[n+]([O-])c2c(O)cc(O)cc21 yielded an IC50 (MOLM-13) of 11 µM and an IC50 [1] of 0.56 µM.

For COc1cc(OC(C)=O)c2c(c1)[n+]([O-])c1ccccc1[n+]2[O-], the IC50 at 24 h [2] was 55 µM, the IC50 (MOLM-13) was 6.5 µM and the IC50 [1] was 0.08 µM. The IC50 at 24 h [3] was 36 µM.

Compound [O-][n+]1c2cccc(O)c2[n+]([O-])c2cccc(O)c21 has an IC50 at 24 h [2] of over 50 µM, an IC50 (MOLM-13) of 2 µM and an IC50 [1] of 0.17 µM. It also gave an IC50 at 24 h [3] of over 50 µM.

For [O-][n+]1c2ccccc2[n+]([O-])c2c(O)cccc21, the IC50 at 24 h [2] was over 100 µM, the IC50 (MOLM-13) was 11 µM and the IC50 [1] was 0.26 µM. For the same compound, the IC50 at 24 h [3] was 79 µM.

For COc1cc(O)cc2c1[n+]([O-])c1ccccc1[n+]2[O-], the IC50 at 24 h [2] was over 200 µM, the IC50 (MOLM-13) was over 100 µM and the IC50 [1] was 1.91 µM. It also gave an IC50 at 24 h [3] of over 100 µM.

COCOc1cc(O)c2c(c1)[n+]([O-])c1ccccc1[n+]2[O-] showed an IC50 at 24 h [2] of over 50 µM, an IC50 (MOLM-13) of 5.2 µM and an IC50 [1] of 0.11 µM. For the same compound, the IC50 at 24 h [3] was over 100 µM.

With CCOCOc1cc(O)c2c(c1)[n+]([O-])c1ccccc1[n+]2[O-] the IC50 at 24 h [2] was over 25 µM, the IC50 (MOLM-13) was 3.8 µM and the IC50 [1] was 0.02 µM. It also gave an IC50 at 24 h [3] of over 25 µM.

For COc1cccc2c1[n+]([O-])c1cccc(O)c1[n+]2[O-], the IC50 at 24 h [2] was 46 µM, the IC50 (MOLM-13) was 1.4 µM and the IC50 [1] was 0.014 µM. The IC50 at 24 h [3] was 77 µM.

In the case of COc1cc(OC)c2c(c1)[n+]([O-])c1ccccc1[n+]2[O-], the IC50 at 24 h [2] is reported as 108 µM, the IC50 (MOLM-13) is reported as 6 µM and the IC50 [1] is reported as 0.12 µM. It also gave an IC50 at 24 h [3] of 46 µM.

In the case of CCOC(=O)COc1cc(OC)cc2c1[n+]([O-])c1ccccc1[n+]2[O-], the IC50 at 24 h [2] is reported as 19 µM, the IC50 (MOLM-13) is reported as 1.4 µM and the IC50 [1] is reported as 2.41 µM. For the same compound, the IC50 at 24 h [3] was 14 µM.

With CCOc1cc(O)c2c(c1)[n+]([O-])c1ccccc1[n+]2[O-] the IC50 at 24 h [2] was 103 µM, the IC50 (MOLM-13) was 2 µM and the IC50 [1] was 0.04 µM. The IC50 at 24 h [3] was 87 µM.

Source: ChEMBL document CHEMBL6153049, “Functionalized regioisomers of the natural product phenazines myxin and iodinin as potent inhibitors of Mycobacterium tuberculosis and human acute myeloid leukemia cells” (Eur J Med Chem, 2025)
